Assay results of several laboratories.
pEC50, pIC50, pKd: −log10 of the molar value.
SHMT2: Serine hydroxymethyltransferase, mitochondrial (SHMT2, Homo sapiens, UniProt P34897)
PTGS2: Prostaglandin G/H synthase 2 (PTGS2, Homo sapiens, UniProt P35354)
DHODH: Dihydroorotate dehydrogenase (quinone), mitochondrial (DHODH, Homo sapiens, UniProt Q02127)
SCTR: Secretin receptor (SCTR, Homo sapiens, UniProt P47872)
PIK3CG: Phosphatidylinositol 4,5-bisphosphate 3-kinase catalytic subunit gamma isoform (PIK3CG, Homo sapiens, UniProt P48736)

Compound	target	assay	quantity	result
CN[C@H]1CC[C@@H](c2ccc(Cl)c(Cl)c2)c2ccccc21	SHMT2	binding, MST	pKd	4.92
CCCc1cc(C(=O)Nc2ccc(C(C)=O)cc2)c(NC(=O)c2ccccc2)s1	PTGS2	enzyme activity, inhibitor	pIC50	5.91
Cn1nc2c(=O)n(C3CC3)nc(C3CC3)c2c1Cc1ccc(C(F)(F)F)c(F)c1	DHODH	enzyme activity, inhibitor	pIC50	5.64
CC1=NN(/C(=N\c2ccccc2F)Nc2nnc(C)s2)C(c2ccc(C)cc2)S1 (centres unmarked)	SCTR	cAMP, agonist, TR-FRET	pEC50	4.70
O=C(/C=C/c1ccc(O)c(O)c1)O[C@@H]1C[C@](O)(C(=O)O)C[C@@H](O)[C@H]1O	PTGS2	enzyme activity, inhibitor, fluorescence	pIC50	4.52
NC(=O)c1cccc(C#CCN(CC[C@H](N)C(=O)O)C[C@H]2O[C@@H](n3cnc4c(N)ncnc43)[C@H](O)[C@@H]2O)c1	SHMT2	binding, MST	pKd	4.18
CC1=NN(/C(=N\c2cccnc2)Nc2nnc(C)s2)C(c2ccc(C)cc2)S1 (centres unmarked)	SCTR	cAMP, agonist, TR-FRET	pEC50	< 4.30
Cc1nc(Nc2ccc3c(c2)C(C)(C)C(=O)N3)c2ccccc2n1	PIK3CG	enzyme activity, inhibitor, ADP detection	pIC50	6.87
CCCc1ccc(/N=C(/Nc2nnc(C)s2)N2N=C(C)SC2c2ccc(C)cc2)cc1 (centres unmarked)	SCTR	cAMP, agonist, TR-FRET	pEC50	< 4.30
COc1cc2ncnc(Nc3ccc4c(c3)/C(=C/c3ccccc3)C(=O)N4)c2cc1OC	PIK3CG	enzyme activity, inhibitor, ADP detection	pIC50	6.96
Cc1c(C(=O)OC2CC2)nn(C)c1Cc1ccc(C(F)(F)F)nc1	DHODH	enzyme activity, inhibitor	pIC50	< 4.00
Cc1nc(N(C)c2ccc3c(c2)/C(=C/c2ccccc2Cl)C(=O)N3C)c2ccccc2n1	PIK3CG	enzyme activity, inhibitor, ADP detection	pIC50	6.98
Cc1nn(C2CC2)c(=O)c2nn(C)c(Cc3ccc(C(F)(F)F)c(C#N)c3)c12	DHODH	enzyme activity, inhibitor	pIC50	4.52
COc1cc2ncnc(Nc3ccc4c(c3)/C(=C/c3ccccc3)C(=O)N4C)c2cc1OC	PIK3CG	enzyme activity, inhibitor, ADP detection	pIC50	6.71
CCn1ncc2c([C@](O)(c3ccc(C(F)(F)F)c(Cl)c3)C3CC3)n(C)nc2c1=O	DHODH	enzyme activity, inhibitor	pIC50	< 4.00
COc1cc2ncnc(Nc3ccc4c(c3)/C(=C/c3cccc(Cl)c3)C(=O)N4C)c2cc1OC	PIK3CG	enzyme activity, inhibitor, ADP detection	pIC50	6.71
CCn1cc(C)c2c(C(O)c3ccc(Cl)c(F)c3)n(C)nc2c1=O (centres unmarked)	DHODH	enzyme activity, inhibitor	pIC50	< 4.00
